Laboratory results: BindingDB's records for doi:10.1021/jm200203f (Washington University, 2011)

Key:
D(2) dopamine receptor = D(2) dopamine receptor (Homo sapiens, UniProt P14416); test: Displacement of [125I]IABN from human dopamine D2 long receptor expressed in HEK293 cells after 60 mins by gamma counting
D(3) dopamine receptor = D(3) dopamine receptor (Homo sapiens, UniProt P35462); test: Displacement of [125I]IABN from human dopamine D3 receptor expressed in HEK293 cells after 60 mins by gamma counting
D(3) dopamine receptor, sequence (P35462 as listed by the source): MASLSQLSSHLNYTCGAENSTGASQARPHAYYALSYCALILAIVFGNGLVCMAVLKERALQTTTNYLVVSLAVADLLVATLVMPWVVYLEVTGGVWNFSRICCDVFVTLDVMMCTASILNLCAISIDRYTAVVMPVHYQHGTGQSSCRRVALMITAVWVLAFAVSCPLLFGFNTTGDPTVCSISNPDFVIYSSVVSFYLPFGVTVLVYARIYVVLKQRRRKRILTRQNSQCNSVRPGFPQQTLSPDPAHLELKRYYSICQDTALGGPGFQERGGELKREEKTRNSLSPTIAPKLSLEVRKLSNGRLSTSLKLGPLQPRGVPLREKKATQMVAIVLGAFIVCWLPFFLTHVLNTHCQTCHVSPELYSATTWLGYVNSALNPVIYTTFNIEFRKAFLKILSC

[1] = biological target: T1, 5-hydroxytryptamine receptor 1A (Homo sapiens, UniProt P08908); test: Displacement of [3H]8-OH-DPAT from human 5HT1A receptor after 60 mins by liquid scintillation counting
T1 sequence (P08908 whole entry): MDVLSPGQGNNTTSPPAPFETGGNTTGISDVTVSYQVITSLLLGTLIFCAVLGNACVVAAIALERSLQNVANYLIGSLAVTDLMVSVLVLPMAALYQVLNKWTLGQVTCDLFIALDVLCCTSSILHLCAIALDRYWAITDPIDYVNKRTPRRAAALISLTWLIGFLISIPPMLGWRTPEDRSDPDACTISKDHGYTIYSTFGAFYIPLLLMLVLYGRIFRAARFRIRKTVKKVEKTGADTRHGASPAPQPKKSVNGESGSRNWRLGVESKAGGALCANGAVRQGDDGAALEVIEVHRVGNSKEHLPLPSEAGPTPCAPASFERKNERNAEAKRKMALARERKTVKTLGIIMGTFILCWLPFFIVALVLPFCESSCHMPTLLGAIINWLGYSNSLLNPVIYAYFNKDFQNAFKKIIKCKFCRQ
In short: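 Inhibitor spanned 0.1 nM–10 µM or 0.01 nM–1 µM; 10 µM WAY-100635 defined nonspecific binding. Cold wash, filtration, scintillation counting; IC50 by nonlinear regression.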

[2] = biological target: Sigma non-opioid intracellular receptor 1 (Cavia porcellus, UniProt Q60492); test: Displacement of (+)-[3H]pentazocine from sigma 1 receptor in guinea pig brain membrane homogenates after 90 mins by liquid scintillation counting
Sigma non-opioid intracellular receptor 1, sequence (Q60492 whole entry): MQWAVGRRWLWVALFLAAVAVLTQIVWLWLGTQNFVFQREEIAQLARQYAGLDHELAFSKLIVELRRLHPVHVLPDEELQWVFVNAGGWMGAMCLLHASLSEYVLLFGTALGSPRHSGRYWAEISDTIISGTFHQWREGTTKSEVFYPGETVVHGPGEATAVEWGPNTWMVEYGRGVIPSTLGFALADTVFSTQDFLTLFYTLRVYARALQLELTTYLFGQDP

[3] = biological target: T2, Vesicular acetylcholine transporter (Homo sapiens, UniProt Q16572); test: Displacement of (-)-[3H]vesamicol from human VAChT expressed in rat PC12 A123.7 cells after 20 hrs
T2 sequence (Q16572 whole entry): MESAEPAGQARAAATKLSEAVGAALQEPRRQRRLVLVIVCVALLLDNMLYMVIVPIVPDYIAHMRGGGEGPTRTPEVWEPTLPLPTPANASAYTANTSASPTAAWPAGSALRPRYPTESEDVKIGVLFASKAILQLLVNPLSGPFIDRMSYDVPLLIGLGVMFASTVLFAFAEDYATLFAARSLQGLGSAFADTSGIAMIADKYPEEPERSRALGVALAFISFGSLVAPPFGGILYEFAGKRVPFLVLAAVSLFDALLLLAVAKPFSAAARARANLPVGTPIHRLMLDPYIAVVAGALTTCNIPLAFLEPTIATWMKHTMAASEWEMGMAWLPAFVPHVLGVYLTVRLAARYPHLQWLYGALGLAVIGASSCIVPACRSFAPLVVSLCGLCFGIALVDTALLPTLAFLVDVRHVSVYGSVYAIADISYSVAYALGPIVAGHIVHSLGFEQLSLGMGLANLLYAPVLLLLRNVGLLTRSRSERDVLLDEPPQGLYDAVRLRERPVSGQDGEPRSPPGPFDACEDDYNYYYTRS

D(2) dopamine receptor, sequence (P14416 whole entry): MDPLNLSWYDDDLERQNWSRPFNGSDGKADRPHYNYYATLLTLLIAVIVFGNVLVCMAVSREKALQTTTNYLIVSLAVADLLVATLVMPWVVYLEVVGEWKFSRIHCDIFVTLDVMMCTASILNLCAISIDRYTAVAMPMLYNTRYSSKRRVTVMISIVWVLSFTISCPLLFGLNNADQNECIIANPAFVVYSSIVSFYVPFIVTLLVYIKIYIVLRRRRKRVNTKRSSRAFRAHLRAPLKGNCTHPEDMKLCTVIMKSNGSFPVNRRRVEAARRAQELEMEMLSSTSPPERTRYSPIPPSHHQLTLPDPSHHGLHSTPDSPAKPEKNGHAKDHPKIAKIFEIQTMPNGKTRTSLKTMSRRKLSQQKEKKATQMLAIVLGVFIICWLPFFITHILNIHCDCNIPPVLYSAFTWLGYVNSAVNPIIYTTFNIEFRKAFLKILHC

SMILES | Ki (D(2) dopamine receptor) | Ki (D(3) dopamine receptor) | Ki [1] | Ki [2] | Ki [3]
O=C(c1ccc(F)cc1)C1CCN([C@H]2CCN(Cc3ccc(F)cc3)C[C@@H]2O)CC1 | 1.35 µM | > 20 µM | 2.54 µM | 0.00048 µM | 
COc1ccc(C(=O)C2CCN([C@H]3CN(Cc4ccccc4)CC[C@@H]3O)CC2)cc1 |  |  |  | 0.208 µM | 0.036 µM
O=C(c1ccc(F)cc1)C1CCN([C@H]2CCN(C(=O)c3ccc(F)cc3)C[C@@H]2O)CC1 |  |  |  | 3.14 µM | 3.6 µM
O=C(c1ccc(F)cc1)C1CCN([C@H]2CN(Cc3cccnc3)CC[C@@H]2O)CC1 |  |  |  | 1.16 µM | 0.237 µM
COc1ccc(C(=O)C2CCN([C@H]3CN(Cc4cccnc4)CC[C@@H]3O)CC2)cc1 |  |  |  | 2.23 µM | 0.107 µM
COc1ccc(C(=O)C2CCN([C@H]3CCN(Cc4ccc(F)cc4)C[C@@H]3O)CC2)cc1 | 1.49 µM | > 15 µM |  |  | 
